The record followed here is ChEMBL document CHEMBL1921743, “Design, synthesis, biophysical and biological studies of trisubstituted naphthalimides as G-quadruplex ligands” (Bioorg Med Chem, 2011).

Activity calls are given as the source filed them. No cut-off for these calls is given here.

Data set [1] deals with NIH3T3. The data set can be described thus: Cytotoxicity against mouse NIH/3T3 cells after 5 days by MTT assay. As to conditions: NIH3T3, 120 h. The class given is cell-based. Put shortly: (§1)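 Mouse embryo fibroblasts grown with bovine calf serum in place of fetal serum. Plated at 1000–3000/well, attached 24 h, then exposed to 0.1–100 µM drug at 37 °C for 5 days alongside 0.2% DMSO controls. MTT for 4 h, acidified isopropanol, A570 read. Eight replicates per point; IC50 taken graphically, mean ± SD of three experiments.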
Background: Formazan colour is commonly taken as a measure of viable cells.

Data set [2] has as its target Telomerase reverse transcriptase (Homo sapiens) (UniProt O14746). Kind of data set: Inhibition of telomerase in human A549 cells at 0.05 to 100 uM after 72 hrs by ELISA based TRAP assay. The class given is cell-based. Put shortly:
(§2)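 A549 cells exposed to compound at several concentrations for 72 h. Extracts (1–3 × 10^5 cell equivalents) run in a TRAP PCR-ELISA: P1-TS extension 20 min at 25 °C, then 30 PCR cycles, with an internal standard. Telomerase activity comes from elongation products; Taq activity from internal-standard amplification. Heat-inactivated extract serves as negative control. Triplicates, mean ± SEM, paired t-test.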

In data set [3] the test system is A549. The data set can be described thus: Cytotoxicity against human A549 cells after 5 days by MTT assay. Particulars: for IC50: A549, 120 h. The class given is functional, cell-based. Put shortly: (§3)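 Cells kept in RPMI-1640 with 10% FCS, 2 mM glutamine and gentamycin, 37 °C, 5% CO2. Seeded at 1000–3000/well, attached 24 h, then given 0.1–100 µM drug for 5 days; 0.2% DMSO controls. MTT added for 4 h, formazan dissolved in acidified isopropanol, A570 read. Eight replicates per point. IC50 read graphically from growth curves; mean ± SD of three experiments.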

In data set [4] the test system is Nucleic Acid. Kind of data set: Binding affinity to human telomeric AGGG(TTAGGG)3 quadruplex assessed as melting temperature at 1:1 compound to DNA ratio at pH 7 by UV-visible spectrophotometer analysis. The class given is nucleic-acid assay. In short, it runs like this:
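UV melting of 25 µM annealed quadruplex alone or with ligand at 1:1 or 2:1 ligand/DNA, pH 7.0 K-phosphate/KCl buffer. Absorbance at 295 nm, 20–85 °C, heating at 0.5 °C/min, 1 mm path. Tm taken as mean ± SD of at least three runs.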

Data set [5] deals with Nucleic Acid. The data set can be described thus: Binding affinity to human telomeric AGGG(TTAGGG)3 quadruplex assessed as fluorescence quenching at 10 uM after 3 mins by fluorescence titration method. The class given is nucleic-acid assay. Put shortly:
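Ligand held at 10 µM (final 2% DMSO) in K-phosphate/70 mM KCl buffer, pH 7.0, 25 °C, titrated with 100–160 µM annealed quadruplex in 5–10 µL additions, ≥3 min equilibration each. Emission recorded 400–600 nm. Fraction free ligand from the change in emission maximum, plotted against quadruplex concentration and fitted for Kb and n; ≥3 experiments.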

The target of data set [6] is DNA polymerase I, thermostable (Thermus aquaticus) (UniProt P19821). Kind of data set: Inhibition of Thermus aquaticus taq polymerase at 0.5 to 100 uM after 72 hrs by ELISA based TRAP assay. In short, it runs like this:
as §2
For orientation: In an ELISA, binding on a coated surface is turned into a signal by an enzyme label.

Data set [7] has as its system Nucleic Acid. Kind of data set: Binding affinity to human telomeric AGGG(TTAGGG)3 quadruplex in first binding event at 480 to 640 uM every 300 to 400 secs at pH 7 by isothermal titration calorimetry analysis. The class given is nucleic-acid assay. In short, it runs like this: (§4)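 Isothermal titration calorimetry at 25 °C, pH 7.0 (20 mM K phosphate, 70 mM KCl, 0.1 mM EDTA). Quadruplex annealed 90 °C for 5 min, slow-cooled, held 24 h at 4 °C, used at 30–40 µM. Ligand 480–640 µM, 5–10 µL injections every 300/400 s, 25–50 injections. First injection discarded; dilution heat subtracted; multiple-sites fit gives Kb for each sequential event.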
Background: ITC needs no label: the signal is the heat of the interaction.

Data set [8] deals with Telomerase reverse transcriptase (Homo sapiens) (UniProt O14746). The data set can be described thus: Inhibition of telomerase in human A549 cells after 72 hrs by ELISA based TRAP assay. The class given is cell-based. In short, it runs like this: as §2
Telomerase reverse transcriptase (Homo sapiens), sequence (O14746 whole entry): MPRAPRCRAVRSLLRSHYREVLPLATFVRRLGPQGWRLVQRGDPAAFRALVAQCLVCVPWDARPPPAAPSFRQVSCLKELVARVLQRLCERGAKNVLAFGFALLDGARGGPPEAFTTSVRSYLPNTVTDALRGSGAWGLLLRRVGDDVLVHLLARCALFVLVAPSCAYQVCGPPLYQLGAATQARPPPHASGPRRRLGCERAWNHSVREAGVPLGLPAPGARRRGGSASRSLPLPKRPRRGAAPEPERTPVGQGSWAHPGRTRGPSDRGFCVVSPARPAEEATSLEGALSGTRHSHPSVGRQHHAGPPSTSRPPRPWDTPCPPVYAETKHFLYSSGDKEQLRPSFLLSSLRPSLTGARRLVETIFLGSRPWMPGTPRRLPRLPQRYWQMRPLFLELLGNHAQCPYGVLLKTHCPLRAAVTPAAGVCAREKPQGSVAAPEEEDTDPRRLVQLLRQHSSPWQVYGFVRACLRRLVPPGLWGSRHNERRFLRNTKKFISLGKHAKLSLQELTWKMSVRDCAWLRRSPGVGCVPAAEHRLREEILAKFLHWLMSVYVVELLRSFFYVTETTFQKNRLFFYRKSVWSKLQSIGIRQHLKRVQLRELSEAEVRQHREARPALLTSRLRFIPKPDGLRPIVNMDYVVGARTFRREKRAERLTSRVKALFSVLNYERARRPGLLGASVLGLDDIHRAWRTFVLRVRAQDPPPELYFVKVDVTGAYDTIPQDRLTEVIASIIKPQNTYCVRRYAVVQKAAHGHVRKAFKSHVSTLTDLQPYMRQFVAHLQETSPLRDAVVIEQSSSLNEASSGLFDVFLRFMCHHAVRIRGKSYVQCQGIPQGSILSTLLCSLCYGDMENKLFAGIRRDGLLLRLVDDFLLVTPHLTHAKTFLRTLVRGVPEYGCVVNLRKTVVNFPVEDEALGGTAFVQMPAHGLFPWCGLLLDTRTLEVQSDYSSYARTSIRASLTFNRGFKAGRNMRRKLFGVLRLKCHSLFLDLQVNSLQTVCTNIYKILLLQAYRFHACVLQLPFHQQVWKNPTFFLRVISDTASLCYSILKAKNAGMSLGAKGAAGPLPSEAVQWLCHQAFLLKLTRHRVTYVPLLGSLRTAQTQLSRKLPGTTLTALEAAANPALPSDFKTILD
For data set [9], the system named is Nucleic Acid. Kind of data set: Binding affinity to human telomeric AGGG(TTAGGG)3 quadruplex after 4 secs by circular dichroism spectroscopy analysis. The class given is nucleic-acid assay.
Data set [10] has as its system M14. The data set can be described thus: Cytotoxicity against human M14 cells after 5 days by MTT assay. The class given is functional, cell-based. As to conditions: for IC50: M14, 120 h. In short, it runs like this: as §3
Data set [11] has as its target DNA polymerase I, thermostable (Thermus aquaticus) (UniProt P19821). Kind of data set: Inhibition of Thermus aquaticus taq polymerase at 0.1 to 50 uM after 72 hrs by ELISA based TRAP assay. Put shortly: as §2
In data set [12] the target is Telomerase reverse transcriptase (Homo sapiens) (UniProt O14746). The data set can be described thus: Inhibition of telomerase in human A549 cells at 5 uM after 72 hrs by ELISA based TRAP assay. The class given is cell-based. Put shortly:
as §2

The test system of data set [13] is Nucleic Acid. The data set can be described thus: Binding affinity to duplex DNA d(CGCGAATTCGCG)2 duplex at pH 7 by isothermal titration calorimetry method. The class given is nucleic-acid assay. In short, it runs like this:
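ITC at 298 K. Ligand dissolved in the DNA buffer (20 mM potassium phosphate, 70 mM KCl, 0.1 mM EDTA, pH 7.0). 480–640 µM ligand injected in 5–10 µL aliquots into 30–40 µM annealed duplex every 300 or 400 s, 25–50 injections, stirring 150 rpm. Heats corrected for ligand dilution; isotherms fitted for Kb, ΔH and n.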

For data set [14], the system named is Nucleic Acid. Kind of data set: Binding affinity to satellite DNA by UV titration method method. The class given is nucleic-acid assay.
Data set [15] relates to NIH3T3. Kind of data set: Cytotoxicity against mouse NIH/3T3 cells assessed as growth inhibition at 0.1 to 100 uM after 5 days by MTT assay. The class given is cell-based. As to conditions: nih3t3, 120 h. In short, it runs like this:
as §1

Data set [16] concerns Nucleic Acid. Kind of data set: Binding affinity to human telomeric AGGG(TTAGGG)3 quadruplex in second binding event at 480 to 640 uM every 300 to 400 secs at pH 7 by isothermal titration calorimetry method. The class given is nucleic-acid assay. Put shortly: as §4
Data set [17] has as its target DNA polymerase I, thermostable (Thermus aquaticus) (UniProt P19821). Kind of data set: Inhibition of Thermus aquaticus taq polymerase at 10 to 100 uM after 72 hrs by ELISA based TRAP assay. In short, it runs like this:
as §2

DNA polymerase I, thermostable (Thermus aquaticus), sequence (P19821 whole entry): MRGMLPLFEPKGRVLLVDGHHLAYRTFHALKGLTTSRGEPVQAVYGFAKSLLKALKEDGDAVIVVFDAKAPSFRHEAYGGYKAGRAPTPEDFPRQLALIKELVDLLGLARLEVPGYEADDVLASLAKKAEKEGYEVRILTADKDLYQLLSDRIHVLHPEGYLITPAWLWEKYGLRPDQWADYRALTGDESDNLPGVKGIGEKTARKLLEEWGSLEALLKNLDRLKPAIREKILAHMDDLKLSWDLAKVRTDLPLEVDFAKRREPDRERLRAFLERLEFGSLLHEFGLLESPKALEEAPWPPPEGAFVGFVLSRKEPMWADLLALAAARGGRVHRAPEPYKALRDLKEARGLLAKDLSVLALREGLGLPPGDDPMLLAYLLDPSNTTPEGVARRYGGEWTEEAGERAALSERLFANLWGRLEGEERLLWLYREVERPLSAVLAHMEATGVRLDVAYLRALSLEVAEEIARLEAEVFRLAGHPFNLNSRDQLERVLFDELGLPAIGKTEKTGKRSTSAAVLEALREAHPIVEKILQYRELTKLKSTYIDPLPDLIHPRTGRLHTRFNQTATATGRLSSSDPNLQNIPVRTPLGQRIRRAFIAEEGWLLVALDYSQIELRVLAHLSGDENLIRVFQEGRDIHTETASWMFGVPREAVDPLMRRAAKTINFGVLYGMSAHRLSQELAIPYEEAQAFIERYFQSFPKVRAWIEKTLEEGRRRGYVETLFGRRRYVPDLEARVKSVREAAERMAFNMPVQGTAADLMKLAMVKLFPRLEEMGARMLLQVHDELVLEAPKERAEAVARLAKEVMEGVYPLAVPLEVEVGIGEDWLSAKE

Usually IC50 stands for the concentration at which inhibition is half-maximal. The term inhibition denotes the drop in the measured response relative to a control, in per cent. Take `O=C(CCN1CCCC1)Nc1cc2c3c(cc(NC(=O)CCN4CCCC4)cc3c1)C(=O)N(CCCN1CCOCC1)C2=O`: the half-maximal inhibitory concentration (IC50) was 4.6 µM in data set [1], 40.3 µM in [3] and 34.7 µM in [10]. Moreover, the inhibition result in data set [2] and in data set [6] was “Active” in each case. Further, the “growth inhibition (GI)” value in data set [3] and in [10] was “Dose-dependent effect” throughout. Moreover, in [4], the Tm was 60 °C. Further, the Kb was 10 ×10⁵ /M in data set [5] and 4 ×10⁵ /M in data set [7]. Moreover, the inhibition result in data set [8] is “Dose-dependent effect”. In addition, the outcome in data set [9] was Active.
`O=C(CCN1CCCC1)Nc1cc2c3c(cc(NC(=O)CCN4CCCC4)cc3c1)C(=O)N(CCN1CCCC1)C2=O`: the Kb in [5] was 12 ×10⁵ /M.
Still for that read-out and setting: with `O=C(CCN1CCCC1)Nc1cc2c3c(cc(NC(=O)CCN4CCCC4)cc3c1)C(=O)N(CCN1CCCCC1)C2=O` the figure was 9 ×10⁵ /M.
For the compound `O=C(CCN1CCCC1)Nc1cc2c3c(cc(NC(=O)CCN4CCCC4)cc3c1)C(=O)N(CCCN1CCCC1)C2=O`, in data set [11], the inhibition result is “inactive”. Also, the inhibition was 50% in data set [12] and “Dose-dependent effect” in data set [8]. Besides, the Kb in data set [13] was 5 ×10⁵ /M; in [5], 30 ×10⁵ /M; in [16], 5 ×10⁵ /M; in [7] it was 2 ×10⁷ /M. Moreover, the outcome in data set [14] was inactive. Moreover, the “growth inhibition (GI)” value in [3] and in data set [10] was “Dose-dependent effect” in each case. Besides, the concentration for half-maximal inhibition (IC50) worked out at 5.2 µM in data set [3] and 1.5 µM in data set [10]. In data set [4], the Tm is 60 °C. Further, the Activity entry in data set [15] was “Non-toxic”. In addition, in data set [9], the result was Active.
Turning to `O=C(CCN1CCCC1)Nc1cc2c3c(cc(NC(=O)CCN4CCCC4)cc3c1)C(=O)N(CCCN1CCCCC1)C2=O`, the IC50 in [1] amounted to 43.3 µM; in [3], 9.9 µM; in data set [10], 8 µM. Further, the inhibition is 26% in data set [12] and “Dose-dependent effect” in [8]. Further, the inhibition entry in [17] was “Active”. Moreover, the result in [14] was inactive. Further, the “growth inhibition (GI)” value in [3] and in [10] was “Dose-dependent effect” in each case. Moreover, in data set [4], the Tm came out at 60 °C. The Kb in data set [5] was 24 ×10⁵ /M; in [16], 6 ×10⁵ /M; in data set [7], 5 ×10⁷ /M. The outcome in data set [9] was Active.
Turning to `CN(C)CCN1C(=O)c2cc(NC(=O)CCN3CCCC3)cc3cc(NC(=O)CCN4CCCC4)cc(c23)C1=O`, in data set [5], the Kb came out at 6 ×10⁵ /M.
The same measure, in the same setting: the result for `O=C(CCN1CCCC1)Nc1cc2c3c(cc(NC(=O)CCN4CCCC4)cc3c1)C(=O)N(CCN1CCN(C(=O)CCN3CCCC3)CC1)C2=O` reads 7 ×10⁵ /M; that for `O=C(CCN1CCCC1)Nc1cc2c3c(cc(NC(=O)CCN4CCCC4)cc3c1)C(=O)N(CCCN1CCN(C(=O)CCN3CCCC3)CC1)C2=O`, 9 ×10⁵ /M.
